In brackets after ≈: the same amount, converted by molar mass.
What was measured:
Staphylococcus aureus [1] = experiment: Antibacterial activity against Staphylococcus aureus at 100 ug/ml incubated for 24 hrs by agar well diffusion method; format: functional; conditions: read-out: DIZ
Procedure, shortened: (§1)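 Bacteria grown in nutrient broth at 37 °C for 24 h, then subcultured at room temperature. Compounds dissolved in DMSO at 5 mg mL⁻¹ and 5–20 µL added to 6 mm wells, giving 25, 50, 75, 100 µg per well. Gentamicin was the positive control and DMSO the negative control. Plates held at 37 °C for 24 h, then inhibition zone diameter (mm) measured. Values are means of three determinations.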

Fusarium oxysporum [2] = experiment: Antifungal activity against Fusarium oxysporum at 100 ug/ml incubated for 48 hrs by agar well diffusion method; format: functional; conditions: read-out: DIZ
Procedure, shortened: (§2)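 Compounds dissolved in DMSO at 5 mg mL⁻¹ and 5–20 µL added to 6 mm wells, giving 25, 50, 75, 100 µg per well. Bavistin was the positive control and DMSO the negative control. Plates incubated at 28 °C for 48 h, then inhibition zone diameter (mm) measured. Values are means of three determinations.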

Candida albicans [3] = experiment: Antifungal activity against Candida albicans incubated for 48 to 72 hrs by microdilution method; format: functional
Procedure, shortened: (§3)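 Sabouraud agar plates inoculated with fungal suspension at 10⁵ CFU mL⁻¹ plus serially diluted compounds and bavistin reference, both in DMSO. Incubated at 25 °C for 48–72 h. MIC is the lowest concentration completely inhibiting growth. Values are means of three determinations.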

Staphylococcus aureus [4] = experiment: Induction of cell membrane damage in Staphylococcus aureus assessed as cell content leakage at MIC by spectrophotometric method; format: functional, organism-based; conditions: TDE = time-dependent effect
Procedure, shortened: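 Log-phase S. aureus inoculated into 0.1% sterile peptone water, with an untreated control, and held at 37 °C for 0, 30, 60 and 120 min. 1 mL of broth centrifuged and supernatant OD read at 260 nm to measure released DNA. Run in triplicate, repeated three times.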

Candida albicans [5] = experiment: Antifungal activity against Candida albicans at 100 ug/ml incubated for 48 hrs by agar well diffusion method; format: functional; conditions: read-out: DIZ; procedure, shortened: as §2
Fusarium oxysporum [6] = experiment: Antifungal activity against Fusarium oxysporum at 75 ug/ml incubated for 48 hrs by agar well diffusion method; format: functional; conditions: read-out: DIZ; procedure, shortened: as §2
Staphylococcus aureus [7] = experiment: Antibacterial activity against Staphylococcus aureus at 75 ug/ml incubated for 24 hrs by agar well diffusion method; format: functional; conditions: read-out: DIZ; procedure, shortened: as §1
Escherichia coli [8] = experiment: Antibacterial activity against Escherichia coli incubated for 24 hrs by microdilution method; format: functional
Klebsiella pneumoniae [9] = experiment: Antibacterial activity against Klebsiella pneumoniae at 50 ug/ml incubated for 24 hrs by agar well diffusion method; format: functional; conditions: read-out: DIZ; procedure, shortened: as §1
Bacillus subtilis [10] = experiment: Antibacterial activity against Bacillus subtilis at 100 ug/ml incubated for 24 hrs by agar well diffusion method; format: functional; conditions: read-out: DIZ; procedure, shortened: as §1
Escherichia coli [11] = experiment: Antibacterial activity against Escherichia coli at 50 ug/ml incubated for 24 hrs by agar well diffusion method; format: functional; conditions: read-out: DIZ; procedure, shortened: as §1
Aspergillus niger [12] = experiment: Antifungal activity against Aspergillus niger at 25 ug/ml incubated for 48 hrs by agar well diffusion method; format: functional; conditions: read-out: DIZ; procedure, shortened: as §2
Aspergillus niger [13] = experiment: Antifungal activity against Aspergillus niger at 100 ug/ml incubated for 48 hrs by agar well diffusion method; format: functional; conditions: read-out: DIZ; procedure, shortened: as §2
Klebsiella pneumoniae [14] = experiment: Antibacterial activity against Klebsiella pneumoniae at 100 ug/ml incubated for 24 hrs by agar well diffusion method; format: functional; conditions: read-out: DIZ; procedure, shortened: as §1
Aspergillus niger [15] = experiment: Antifungal activity against Aspergillus niger at 50 ug/ml incubated for 48 hrs by agar well diffusion method; format: functional; conditions: read-out: DIZ; procedure, shortened: as §2
Fusarium oxysporum [16] = experiment: Antifungal activity against Fusarium oxysporum at 50 ug/ml incubated for 48 hrs by agar well diffusion method; format: functional; conditions: read-out: DIZ; procedure, shortened: as §2
Escherichia coli [17] = experiment: Antibacterial activity against Escherichia coli at 100 ug/ml incubated for 24 hrs by agar well diffusion method; format: functional; conditions: read-out: DIZ; procedure, shortened: as §1
Aspergillus niger [18] = experiment: Antifungal activity against Aspergillus niger incubated for 48 to 72 hrs by microdilution method; format: functional; procedure, shortened: as §3
Candida albicans [19] = experiment: Antifungal activity against Candida albicans at 75 ug/ml incubated for 48 hrs by agar well diffusion method; format: functional; conditions: read-out: DIZ; procedure, shortened: as §2
Escherichia coli [20] = experiment: Antibacterial activity against Escherichia coli at 75 ug/ml incubated for 24 hrs by agar well diffusion method; format: functional; conditions: read-out: DIZ; procedure, shortened: as §1
Klebsiella pneumoniae [21] = experiment: Antibacterial activity against Klebsiella pneumoniae at 25 ug/ml incubated for 24 hrs by agar well diffusion method; format: functional; conditions: read-out: DIZ; procedure, shortened: as §1
Aspergillus niger [22] = experiment: Antifungal activity against Aspergillus niger at 75 ug/ml incubated for 48 hrs by agar well diffusion method; format: functional; conditions: read-out: DIZ; procedure, shortened: as §2
Klebsiella pneumoniae [23] = experiment: Antibacterial activity against Klebsiella pneumoniae at 75 ug/ml incubated for 24 hrs by agar well diffusion method; format: functional; conditions: read-out: DIZ; procedure, shortened: as §1
Candida albicans [24] = experiment: Antifungal activity against Candida albicans at 50 ug/ml incubated for 48 hrs by agar well diffusion method; format: functional; conditions: read-out: DIZ; procedure, shortened: as §2
Bacillus subtilis [25] = experiment: Antibacterial activity against Bacillus subtilis at 50 ug/ml incubated for 24 hrs by agar well diffusion method; format: functional; conditions: read-out: DIZ; procedure, shortened: as §1
Erythrocyte = experiment: Anti-inflammatory activity in human RBC assessed as inhibition of hypotonic solution-induced hemolysis after 10 mins by spectrophotometric method; format: functional, cell-based
Procedure, shortened: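 Human blood (heparinized) washed with 0.9% saline, packed cells made into a 40% v/v stock in isotonic phosphate buffer (154 mM NaCl, 10 mM sodium phosphate, pH 7.4). Stock RBC mixed with hypotonic buffer (50 mM NaCl, 10 mM phosphate, pH 7.4) plus sample at 20–100 µg mL⁻¹.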

Bacillus subtilis [26] = experiment: Antibacterial activity against Bacillus subtilis at 25 ug/ml incubated for 24 hrs by agar well diffusion method; format: functional; conditions: read-out: DIZ; procedure, shortened: as §1
Staphylococcus aureus [27] = experiment: Antibacterial activity against Staphylococcus aureus at 50 ug/ml incubated for 24 hrs by agar well diffusion method; format: functional; conditions: read-out: DIZ; procedure, shortened: as §1
Staphylococcus aureus [28] = experiment: Antibacterial activity against Staphylococcus aureus at 25 ug/ml incubated for 24 hrs by agar well diffusion method; format: functional; conditions: read-out: DIZ; procedure, shortened: as §1
Staphylococcus aureus [29] = experiment: Antibacterial activity against Staphylococcus aureus incubated for 24 hrs by microdilution method; format: functional
Fusarium oxysporum [30] = experiment: Antifungal activity against Fusarium oxysporum at 25 ug/ml incubated for 48 hrs by agar well diffusion method; format: functional; conditions: read-out: DIZ; procedure, shortened: as §2
Bacillus subtilis [31] = experiment: Antibacterial activity against Bacillus subtilis incubated for 24 hrs by microdilution method; format: functional
Klebsiella pneumoniae [32] = experiment: Antibacterial activity against Klebsiella pneumoniae incubated for 24 hrs by microdilution method; format: functional
Candida albicans [33] = experiment: Antifungal activity against Candida albicans at 25 ug/ml incubated for 48 hrs by agar well diffusion method; format: functional; conditions: read-out: DIZ; procedure, shortened: as §2
Bacillus subtilis [34] = experiment: Antibacterial activity against Bacillus subtilis at 75 ug/ml incubated for 24 hrs by agar well diffusion method; format: functional; conditions: read-out: DIZ; procedure, shortened: as §1
Fusarium oxysporum [35] = experiment: Antifungal activity against Fusarium oxysporum incubated for 48 to 72 hrs by microdilution method; format: functional; procedure, shortened: as §3
Escherichia coli [36] = experiment: Antibacterial activity against Escherichia coli at 25 ug/ml incubated for 24 hrs by agar well diffusion method; format: functional; conditions: read-out: DIZ; procedure, shortened: as §1

SMILES: CC(C)(C)OC(=O)N[C@@H](Cc1ccccc1)C(=O)Oc1ccc2c(=O)c3ccccc3oc2c1
- zone of inhibition at 100 µg/mL (Staphylococcus aureus [1]): 34 mm
- zone of inhibition at 100 µg/mL (Fusarium oxysporum [2]): 32 mm
- MIC (Candida albicans [3]): 30 µg/mL (≈ 65.3 µM)
- Activity (Staphylococcus aureus [4]): Tde
- zone of inhibition at 100 µg/mL (Candida albicans [5]): 38 mm
- zone of inhibition at 75 µg/mL (Fusarium oxysporum [6]): 27 mm
- zone of inhibition at 75 µg/mL (Staphylococcus aureus [7]): 31 mm
- MIC (Escherichia coli [8]): 22 µg/mL (≈ 47.9 µM)
- zone of inhibition at 50 µg/mL (Klebsiella pneumoniae [9]): 27 mm
- zone of inhibition at 100 µg/mL (Bacillus subtilis [10]): 36 mm
- zone of inhibition at 50 µg/mL (Escherichia coli [11]): 25 mm
- zone of inhibition at 25 µg/mL (Aspergillus niger [12]): 17 mm
- zone of inhibition at 100 µg/mL (Aspergillus niger [13]): 40 mm
- zone of inhibition at 100 µg/mL (Klebsiella pneumoniae [14]): 37 mm
- zone of inhibition at 50 µg/mL (Aspergillus niger [15]): 28 mm
- zone of inhibition at 50 µg/mL (Fusarium oxysporum [16]): 22 mm
- zone of inhibition at 100 µg/mL (Escherichia coli [17]): 34 mm
- MIC (Aspergillus niger [18]): 28 µg/mL (≈ 60.9 µM)
- zone of inhibition at 75 µg/mL (Candida albicans [19]): 32 mm
- zone of inhibition at 75 µg/mL (Escherichia coli [20]): 32 mm
- zone of inhibition at 25 µg/mL (Klebsiella pneumoniae [21]): 20 mm
- zone of inhibition at 75 µg/mL (Aspergillus niger [22]): 35 mm
- zone of inhibition at 75 µg/mL (Klebsiella pneumoniae [23]): 33 mm
- zone of inhibition at 50 µg/mL (Candida albicans [24]): 27 mm
- zone of inhibition at 50 µg/mL (Bacillus subtilis [25]): 26 mm
- IC50 (Erythrocyte): 38 µg/mL (≈ 82.7 µM)
- zone of inhibition at 25 µg/mL (Bacillus subtilis [26]): 17 mm
- zone of inhibition at 50 µg/mL (Staphylococcus aureus [27]): 25 mm
- zone of inhibition at 25 µg/mL (Staphylococcus aureus [28]): 18 mm
- MIC (Staphylococcus aureus [29]): 25 µg/mL (≈ 54.4 µM)
- zone of inhibition at 25 µg/mL (Fusarium oxysporum [30]): 14 mm
- MIC (Bacillus subtilis [31]): 26 µg/mL (≈ 56.6 µM)
- MIC (Klebsiella pneumoniae [32]): 26 µg/mL (≈ 56.6 µM)
- zone of inhibition at 25 µg/mL (Candida albicans [33]): 22 mm
- zone of inhibition at 75 µg/mL (Bacillus subtilis [34]): 33 mm
- MIC (Fusarium oxysporum [35]): 27 µg/mL (≈ 58.8 µM)
- zone of inhibition at 25 µg/mL (Escherichia coli [36]): 16 mm
